Measurements as given in ChEMBL document CHEMBL1127345, “Synthesis, binding properties, and 18F labeling of fluorocarazolol, a high-affinity beta-adrenergic receptor antagonist” (J Med Chem, 1994).

Assays:
Mus musculus [1] = experiment: The in vivo tissue distribution of mouse blood with Propranolol administration after 60 min, value was fractional dose per fractional body weight of the organ; assay type: ADME, organism-based; conditions: 1 h
Outline: (§1)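 Male CF-1 mice (25–30 g), anesthetised with 2 mg sodium pentobarbital ip 30 min before tracer. Where blocked, propranolol iv via tail vein (0.1 mL of […]; […]) about 30 min before tracer. Tracer given by tail vein, 0.1 mL at 1–2 mCi/mL. Mice killed by cervical dislocation at set times, organs weighed and counted. %ID/g × body weight/100 gives unitless uptake. Heart, brain, blood, lung, kidney, liver and bone n=5; average ± SD.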

Mus musculus [2] = experiment: The in vivo tissue distribution of mouse blood with Propranolol preadministration in 120 min, value was fractional dose per fractional body weight of the organ; assay type: ADME, organism-based; conditions: 2 h
Outline: (§2)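 Male CF-1 mice (25–30 g) anaesthetised with 2 mg sodium pentobarbital ip; blocked group given 0.1 mL of […] propranolol iv via tail vein (200 μg, 6.6 mg/kg), tracer 30 min later. 0.1 mL of 1–2 mCi/mL [18F]-labelled enantiomer iv via tail vein; killed by cervical dislocation, organs weighed and counted against weighed standards. %ID/g × body weight/100 gives unitless uptake; five mice per point (heart, blood, lung, kidney, liver, bone); mean ± SD.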

Mus musculus [3] = experiment: The in vivo tissue distribution of mouse brain with Propranolol administration after 120 min, value was fractional dose per fractional body weight of the organ; assay type: ADME, organism-based; conditions: 2 h
Outline: (§3)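 Male CF-1 mice (25–30 g), given 2 mg sodium pentobarbital ip 30 min before tracer. Blocked groups received propranolol iv by tail vein, 0.1 mL of 1 mg/mL. About 30 min later, 0.1 mL of [18F]tracer (1–2 mCi/mL) was injected by tail vein. Mice were killed by cervical dislocation at set times, and organs were weighed and counted. Uptake is %ID/g × body weight/100, average ± SD; n=5 for heart, brain, blood, lung, kidney, liver and bone.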

Mus musculus [4] = experiment: The in vivo tissue distribution of mouse kidney with Propranolol administration after 120 min, value was fractional dose per fractional body weight of the organ; assay type: ADME, organism-based; conditions: 2 h; outline: as §1
Mus musculus [5] = experiment: The in vivo tissue distribution of mouse bone with Propranolol administration after 90 min, value was fractional dose per fractional body weight of the organ; assay type: ADME, organism-based, Bone element; conditions: 1.5 h; outline: as §1
Mus musculus [6] = experiment: The in vivo tissue distribution of mouse lung with Propranolol administration after 120 min, value was fractional dose per fractional body weight of the organ; assay type: ADME, organism-based; conditions: 2 h; outline: as §2
Mus musculus [7] = experiment: The in vivo tissue distribution of mouse lung without Propranolol preadministration in 180 min, value was fractional dose per fractional body weight of the organ; conditions: 3 h
Mus musculus [8] = experiment: The in vivo tissue distribution of mouse lung without Propranolol preadministration in 40 min, value was fractional dose per fractional body weight of the organ
Mus musculus [9] = experiment: The in vivo tissue distribution of mouse liver without Propranolol preadministration in 10 min, value was fractional dose per fractional body weight of the organ
Mus musculus [10] = experiment: The in vivo tissue distribution of mouse brain with Propranolol administration after 40 min, value was fractional dose per fractional body weight of the organ; assay type: ADME, organism-based; outline: as §1
Mus musculus [11] = experiment: The in vivo tissue distribution of mouse heart with Propranolol administration after 40 min, value was fractional dose per fractional body weight of the organ; assay type: ADME, organism-based; outline: as §1
Mus musculus [12] = experiment: The in vivo tissue distribution of mouse lung without Propranolol preadministration in 120 min, value was fractional dose per fractional body weight of the organ; conditions: 2 h
Mus musculus [13] = experiment: The in vivo tissue distribution of mouse kidney with Propranolol administration after 90 min, value was fractional dose per fractional body weight of the organ; assay type: ADME, organism-based; conditions: 1.5 h; outline: as §1
Mus musculus [14] = experiment: The in vivo tissue distribution of mouse lung with Propranolol administration after 20 min, value was fractional dose per fractional body weight of the organ; assay type: ADME, organism-based; outline: as §3
Mus musculus [15] = experiment: The in vivo tissue distribution of mouse heart with Propranolol administration after 10 min, value was fractional dose per fractional body weight of the organ; assay type: ADME, organism-based; outline: as §2
Mus musculus [16] = experiment: The in vivo tissue distribution of mouse bone with Propranolol administration after 120 min, value was fractional dose per fractional body weight of the organ; assay type: ADME, organism-based, Bone element; conditions: 2 h; outline: as §3
Mus musculus [17] = experiment: The in vivo tissue distribution of mouse heart without Propranolol preadministration in 60 min, value was fractional dose per fractional body weight of the organ; conditions: 1 h
Mus musculus [18] = experiment: The in vivo tissue distribution of mouse liver with Propranolol administration after 180 min, value was fractional dose per fractional body weight of the organ; assay type: ADME, organism-based; conditions: 3 h; outline: as §2
Mus musculus [19] = experiment: The in vivo tissue distribution of mouse heart with Propranolol administration after 60 min, value was fractional dose per fractional body weight of the organ; assay type: ADME, organism-based; conditions: 1 h
Outline: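 Male CF-1 mice, 25–30 g, anesthetized with 2 mg sodium pentobarbital ip. Propranolol pretreatment was 0.1 mL of 1 mg/mL iv by tail vein. About 30 min later, 0.1 mL of 1–2 mCi/mL [18F]tracer was given by tail vein. Mice were killed by cervical dislocation at set times. Organs were weighed and counted against weighed dose standards. %ID/g × body weight/100 gave fractional dose per fractional body weight. Blood and heart n=5.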

Mus musculus [20] = experiment: The in vivo tissue distribution of mouse blood without Propranolol preadministration in 60 min, value was fractional dose per fractional body weight of the organ; conditions: 1 h
Mus musculus [21] = experiment: The in vivo tissue distribution of mouse lung without Propranolol preadministration in 20 min, value was fractional dose per fractional body weight of the organ
Mus musculus [22] = experiment: The in vivo tissue distribution of mouse kidney without Propranolol preadministration in 60 min, value was fractional dose per fractional body weight of the organ; conditions: 1 h
Mus musculus [23] = experiment: The in vivo tissue distribution of mouse kidney without Propranolol preadministration in 20 min, value was fractional dose per fractional body weight of the organ
Mus musculus [24] = experiment: The in vivo tissue distribution of mouse bone with Propranolol administration after 180 min, value was fractional dose per fractional body weight of the organ; assay type: ADME, organism-based, Bone element; conditions: 3 h; outline: as §3
[25] = The in vivo tissue distribution of mouse kidney without Propranolol preadministration in 180 min, value was fractional dose per fractional body weight of the organ; conditions: 3 h
Mus musculus [26] = experiment: The in vivo tissue distribution of mouse blood without Propranolol preadministration in 20 min, value was fractional dose per fractional body weight of the organ
Mus musculus [27] = experiment: The in vivo tissue distribution of mouse heart without Propranolol preadministration in 20 min, value was fractional dose per fractional body weight of the organ
Mus musculus [28] = experiment: The in vivo tissue distribution of mouse kidney with Propranolol administration after 40 min, value was fractional dose per fractional body weight of the organ; assay type: ADME, organism-based; outline: as §3
Mus musculus [29] = experiment: The in vivo tissue distribution of mouse blood without Propranolol preadministration in 40 min, value was fractional dose per fractional body weight of the organ
Mus musculus [30] = experiment: The in vivo tissue distribution of mouse bone with Propranolol preadministration in 90 min, value was fractional dose per fractional body weight of the organ; assay type: ADME, organism-based, Bone element; conditions: 1.5 h; outline: as §2

SMILES	Dose/organ (Mus musculus [1])	Dose/organ (Mus musculus [2])	Dose/organ (Mus musculus [3])	Dose/organ (Mus musculus [4])	Dose/organ (Mus musculus [5])	Dose/organ (Mus musculus [6])	Dose/organ (Mus musculus [7])	Dose/organ (Mus musculus [8])	Dose/organ (Mus musculus [9])	Dose/organ (Mus musculus [10])	Dose/organ (Mus musculus [11])	Dose/organ (Mus musculus [12])	Dose/organ (Mus musculus [13])	Dose/organ (Mus musculus [14])	Dose/organ (Mus musculus [15])	Dose/organ (Mus musculus [16])	Dose/organ (Mus musculus [17])	Dose/organ (Mus musculus [18])	Dose/organ (Mus musculus [19])	Dose/organ (Mus musculus [20])	also measured
CC(C[18F])NC[C@H](O)COc1cccc2[nH]c3ccccc3c12 (stereo not given in full)	0.25	0.52	0.11	0.38	0.72	0.52	4.8	6.16	3.55	0.64	0.51	4.82	0.92	3.26	1.06	1.42	0.61	0.59	0.29	0.6	Dose/organ (Mus musculus [21]): 7.46; Dose/organ (Mus musculus [22]): 1.39; Dose/organ (Mus musculus [23]): 2.89; Dose/organ (Mus musculus [24]): 2.72; Dose/organ [25]: 0.71; Dose/organ (Mus musculus [26]): 0.71; Dose/organ (Mus musculus [27]): 0.91; Dose/organ (Mus musculus [28]): 1.64; Dose/organ (Mus musculus [29]): 0.69; Dose/organ (Mus musculus [30]): 1.13
CC(C[18F])NC[C@@H](O)COc1cccc2[nH]c3ccccc3c12 (stereo not given in full)	0.63	0.24	0.12	0.63	1.57	0.45	0.84	3.29	3.08	0.9	0.73	1.29	1.57	3.87	1	1.98	0.56	0.5	0.57	0.42	Dose/organ (Mus musculus [21]): 5.1; Dose/organ (Mus musculus [22]): 2.63; Dose/organ (Mus musculus [23]): 4.8; Dose/organ (Mus musculus [24]): 2.98; Dose/organ [25]: 0.67; Dose/organ (Mus musculus [26]): 0.75; Dose/organ (Mus musculus [27]): 0.81; Dose/organ (Mus musculus [28]): 2.7; Dose/organ (Mus musculus [29]): 0.63; Dose/organ (Mus musculus [30]): 1
